Experimental data as given in ChEMBL document CHEMBL2412952, “2-Substituted 4-hydroxybutanamides as potential inhibitors of γ-aminobutyric acid transporters mGAT1-mGAT4: synthesis and biological evaluation” (Bioorg Med Chem, 2013).
pIC50, pKi: −log10 of the molar value. Calls of active or inactive are those of the source.

Assays:
Mus musculus [1] = experiment: Neurotoxicity in albino Swiss CD-1 mouse assessed as mean time spent on the rotarod with 24 rpm at 30 mg/kg, ip after 30 mins by rotarod test (reference value: 60.0 +/- 0.0 seconds); assay type: toxicity, organism-based; parameters: dose 30 mg/kg, route intraperitoneal; conditions: in vivo, 0.5 h
Method in brief: (§1)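 CD-1 mice trained 3 days on a 2 cm rotarod at 18 rpm, then tested ≥24 h later, 30 min after ip dosing, at 6, 18 and 24 rpm. Failure to stay on for 1 min counted as impairment (fallers/tested; Fisher's exact); mean time on rod also recorded (ANOVA/Dunnett); 8 mice per group.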

Mus musculus [2] = experiment: Neurotoxicity in albino Swiss CD-1 mouse assessed as mean time spent on the rotarod with 18 rpm at 30 mg/kg, ip after 30 mins by rotarod test (reference value: 60.0 +/- 0.0 seconds); assay type: toxicity, organism-based; parameters: dose 30 mg/kg, route intraperitoneal; conditions: in vivo, 0.5 h; method in brief: as §1
Mus musculus [3] = experiment: Neurotoxicity in albino Swiss CD-1 mouse assessed as mean time spent on the rotarod with 6 rpm at 30 mg/kg, ip after 30 mins by rotarod test (reference value: 60.0 +/- 0.0 seconds); assay type: toxicity, organism-based; parameters: dose 30 mg/kg, route intraperitoneal; conditions: in vivo, 0.5 h; method in brief: as §1
Mus musculus [4] = experiment: Antinociceptive activity against formalin-induced inflammatory pain in albino Swiss CD-1 mouse assessed as duration of licking response at 30 mg/kg, ip administered 30 mins prior to formalin challenge measured for 15 to 30 mins (reference value: 78.8 +/- 15.9 seconds); assay type: functional; conditions: route intraperitoneal
Method in brief: (§2)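 Male CD-1 mice, 18–25 g, 6–12 per dose; compound suspended in 0.5% methylcellulose, given ip 30 min before 20 µl of 5% formalin intraplantar into right hind paw. Time spent licking the injected paw scored blind at 0–5 min and 15–30 min. Reduction versus vehicle-treated mice; ED50 by log-probit; mean ± SEM, ANOVA/Dunnett or t-test.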

Mus musculus [5] = experiment: Antinociceptive activity against formalin-induced inflammatory pain in albino Swiss CD-1 mouse assessed as duration of licking response at 30 mg/kg, ip administered 30 mins prior to formalin challenge measured up to 5 mins (reference value: 34.8 +/- 9.4 seconds); assay type: functional; conditions: route intraperitoneal; method in brief: as §2
Mus musculus [6] = experiment: Analgesic activity in albino Swiss CD-1 mouse assessed as reduction in formalin-induced inflammatory pain at 30 mg/kg, ip administered 30 mins prior to formalin challenge measured for 15 to 30 mins relative to control; assay type: functional; parameters: scale not given: the % may be the effect or the level left; conditions: route intraperitoneal; method in brief: as §2
Mus musculus [7] = experiment: Analgesic activity in albino Swiss CD-1 mouse assessed as reduction in formalin-induced inflammatory pain at 30 mg/kg, ip administered 30 mins prior to formalin challenge measured up to 5 mins relative to control; assay type: functional; method in brief: as §2
Mus musculus [8] = experiment: Analgesic effect in ip dosed albino Swiss CD-1 mouse assessed as inhibition of acetic acid-induced writhing administered 30 mins prior to acetic acid challenge measured for 30 mins; assay type: functional; conditions: albino Swiss CD-1, ip
Method in brief: (§3)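 Male CD-1 mice (18–25 g), habituated 30 min in beakers, dosed ip (0.5% methylcellulose, 10 ml/kg) 30 min before ip 0.9% acetic acid in saline (10 ml/kg). Writhes counted for 30 min by blinded observers. Effect is % reduction versus vehicle group; ED50 by log-probit; mean ± SEM.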

Mus musculus [9] = experiment: Analgesic effect in albino Swiss CD-1 mouse assessed as inhibition of acetic acid-induced writhing at 7.5 mg/kg, ip administered 30 mins prior to acetic acid challenge measured for 30 mins relative to control; assay type: functional; parameters: scale not given: the % may be the effect or the level left; conditions: route intraperitoneal; method in brief: as §3
Mus musculus [10] = experiment: Analgesic effect in albino Swiss CD-1 mouse assessed as inhibition of acetic acid-induced writhing at 3.75 mg/kg, ip administered 30 mins prior to acetic acid challenge measured for 30 mins relative to control; assay type: functional; parameters: scale not given: the % may be the effect or the level left; conditions: route intraperitoneal; method in brief: as §3
Mus musculus [11] = experiment: Analgesic effect in albino Swiss CD-1 mouse assessed as inhibition of acetic acid-induced writhing at 15 mg/kg, ip administered 30 mins prior to acetic acid challenge measured for 30 mins relative to control; assay type: functional; parameters: scale not given: the % may be the effect or the level left; conditions: route intraperitoneal; method in brief: as §3
Mus musculus [12] = experiment: Antinociceptive activity in albino Swiss CD-1 mouse assessed as prolongation of latency time at 30 mg/kg, ip administered 30 mins prior to test by hot plate test; assay type: functional, organism-based; parameters: dose 30 mg/kg
Method in brief: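 Male CD-1 mice given compound ip in 0.5% methylcellulose 30 min before placement on a plate held at 55–56 °C. Latency to hind-paw licking or jumping timed, 30 s cut-off. Compared with vehicle by ANOVA.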

Mus musculus [13] = experiment: Neurotoxicity in albino Swiss CD-1 mouse assessed as motor impairment at 30 mg/kg, ip after 30 mins by rotarod test; assay type: toxicity, organism-based; parameters: dose 30 mg/kg, route intraperitoneal; conditions: in vivo, 0.5 h; method in brief: as §1
Mus musculus [14] = experiment: Antinociceptive activity against formalin-induced inflammatory pain in albino Swiss CD-1 mouse assessed as duration of licking response at 30 mg/kg, ip administered 30 mins prior to formalin challenge measured for 15 to 30 mins (reference value: 111.6 +/- 17.1 seconds); assay type: functional; conditions: route intraperitoneal; method in brief: as §2
Mus musculus [15] = experiment: Antinociceptive activity against formalin-induced inflammatory pain in albino Swiss CD-1 mouse assessed as duration of licking response at 15 mg/kg, ip administered 30 mins prior to formalin challenge measured for 15 to 30 mins (reference value: 111.6 +/- 17.1 seconds); assay type: functional; conditions: route intraperitoneal; method in brief: as §2
Mus musculus [16] = experiment: Antinociceptive activity against formalin-induced inflammatory pain in albino Swiss CD-1 mouse assessed as duration of licking response at 7.5 mg/kg, ip administered 30 mins prior to formalin challenge measured for 15 to 30 mins (reference value: 111.6 +/- 17.1 seconds); assay type: functional; conditions: route intraperitoneal; method in brief: as §2
Mus musculus [17] = experiment: Antinociceptive activity against formalin-induced inflammatory pain in albino Swiss CD-1 mouse assessed as duration of licking response at 30 mg/kg, ip administered 30 mins prior to formalin challenge measured up to 5 mins (reference value: 55.4 +/- 6.6 seconds); assay type: functional; conditions: route intraperitoneal; method in brief: as §2
Mus musculus [18] = experiment: Antinociceptive activity against formalin-induced inflammatory pain in albino Swiss CD-1 mouse assessed as duration of licking response at 15 mg/kg, ip administered 30 mins prior to formalin challenge measured up to 5 mins (reference value: 55.4 +/- 6.6 seconds); assay type: functional; conditions: route intraperitoneal; method in brief: as §2
Mus musculus [19] = experiment: Antinociceptive activity against formalin-induced inflammatory pain in albino Swiss CD-1 mouse assessed as duration of licking response at 7.5 mg/kg, ip administered 30 mins prior to formalin challenge measured up to 5 mins (reference value: 55.4 +/- 6.6 seconds); assay type: functional; conditions: route intraperitoneal; method in brief: as §2
Mus musculus [20] = experiment: Analgesic activity in albino Swiss CD-1 mouse assessed as reduction in formalin-induced inflammatory pain at 15 mg/kg, ip administered 30 mins prior to formalin challenge measured for 15 to 30 mins relative to control; assay type: functional; parameters: scale not given: the % may be the effect or the level left; conditions: route intraperitoneal; method in brief: as §2
Mus musculus [21] = experiment: Analgesic activity in albino Swiss CD-1 mouse assessed as reduction in formalin-induced inflammatory pain at 15 mg/kg, ip administered 30 mins prior to formalin challenge measured up to 5 mins relative to control; assay type: functional; method in brief: as §2
Mus musculus [22] = experiment: Analgesic activity in albino Swiss CD-1 mouse assessed as reduction in formalin-induced inflammatory pain at 7.5 mg/kg, ip administered 30 mins prior to formalin challenge measured up to 5 mins relative to control; assay type: functional; method in brief: as §2
Mus musculus [23] = experiment: Analgesic activity in albino Swiss CD-1 mouse assessed as reduction in formalin-induced inflammatory pain at 7.5 mg/kg, ip administered 30 mins prior to formalin challenge measured for 15 to 30 mins relative to control; assay type: functional; parameters: scale not given: the % may be the effect or the level left; conditions: route intraperitoneal; method in brief: as §2
Mus musculus [24] = experiment: Analgesic effect in albino Swiss CD-1 mouse assessed as inhibition of acetic acid-induced writhing at 20 mg/kg, ip administered 30 mins prior to acetic acid challenge measured for 30 mins relative to control; assay type: functional; parameters: scale not given: the % may be the effect or the level left; conditions: route intraperitoneal; method in brief: as §3
Mus musculus [25] = experiment: Analgesic effect in albino Swiss CD-1 mouse assessed as inhibition of acetic acid-induced writhing at 30 mg/kg, ip administered 30 mins prior to acetic acid challenge measured for 30 mins relative to control; assay type: functional; parameters: scale not given: the % may be the effect or the level left; conditions: route intraperitoneal; method in brief: as §3
[26] = Inhibition of mouse GAT4-mediated [3H]GABA uptake stably transfected in HEK293 cells; assay type: cell-based
[27] = molecular target: T1, Sodium- and chloride-dependent GABA transporter 1 (Mus musculus, UniProt P31648); experiment: Binding affinity to mouse GAT1 stably transfected in HEK293 cells by NO-711 binding assay; assay type: cell-based
[28] = molecular target: T1, Sodium- and chloride-dependent GABA transporter 1; experiment: Inhibition of mouse GAT1-mediated [3H]GABA uptake stably transfected in HEK293 cells; assay type: cell-based
Mus musculus [29] = experiment: Analgesic activity in ip dosed albino Swiss CD-1 mouse assessed as reduction in formalin-induced inflammatory pain administered 30 mins prior to formalin challenge measured for 15 to 30 mins; assay type: functional; conditions: albino Swiss CD-1, ip; method in brief: as §2
Mus musculus [30] = experiment: Analgesic activity in ip dosed albino Swiss CD-1 mouse assessed as reduction in formalin-induced inflammatory pain administered 30 mins prior to formalin challenge measured up to 5 mins; assay type: functional; conditions: albino Swiss CD-1, ip; method in brief: as §2

SMILES	Time (Mus musculus [1]) [s]	Time (Mus musculus [2]) [s]	Time (Mus musculus [3]) [s]	Activity (Mus musculus [6]) [%]	Activity (Mus musculus [7])	ED50 (Mus musculus [8]) [mg/kg]	Activity (Mus musculus [11]) [%]	Activity (Mus musculus [12])	Activity (Mus musculus [13])	Time (Mus musculus [14]) [s]	Time (Mus musculus [15]) [s]	Time (Mus musculus [16]) [s]	Time (Mus musculus [17]) [s]	Time (Mus musculus [18]) [s]	Time (Mus musculus [19]) [s]	Activity (Mus musculus [20]) [%]	Activity (Mus musculus [23]) [%]	Activity (Mus musculus [25]) [%]	pIC50 [26]	pKi [27]	other results
COc1ccc(C(OCCN2CCC[C@H](C(=O)O)C2)(c2ccc(OC)cc2)c2ccc(OC)cc2)cc1	59	56.3	59.6	39.5	inactive	7.1	70.5	inactive	–	–	–	–	–	–	–	–	–	–	–	–	Time (Mus musculus [4]): 47.7 s; Time (Mus musculus [5]): 35.6 s; Activity (Mus musculus [9]): 62.7%; Activity (Mus musculus [10]): 23.3%
O=C(NCc1ccc(F)cc1)C(CCO)N1CCC(=C(c2ccccc2)c2ccccc2)CC1 (centres undefined)	60	60	60	78.5	inactive	18.1	28.9	inactive	Non-toxic	24	17.8	30.9	58.1	50.4	59.9	84.1	72.3	79.4	4.58	4.94	Activity (Mus musculus [21]): inactive; Activity (Mus musculus [22]): inactive; Activity (Mus musculus [24]): 69.9%; pIC50 [28]: 5.01
O=C(NCc1ccccc1)C(CCO)N1CCC(=C(c2ccccc2)c2ccccc2)CC1 (centres undefined)	60	60	60	85.4	–	–	–	inactive	Non-toxic	16.3	39.6	75.1	27.7	31	39	64.5	32.7	29.8	4.48	5.04	ED50 (Mus musculus [29]): 11.1 mg/kg; Activity (Mus musculus [21]; route intraperitoneal): 44%; Activity (Mus musculus [22]; route intraperitoneal): 29.6%; Activity (Mus musculus [7]; route intraperitoneal): 50%; ED50 (Mus musculus [30]): 27.1 mg/kg; pIC50 [28]: 4.83
